Experimental data from ChEMBL document CHEMBL1157912, “Impact of nature and length of linker incorporated in agonists on toll-like receptor 9-mediated immune responses” (J Med Chem, 2010).
Activity calls are given as the source filed them. The rule behind the calls is not given here.

Assays:
[1] = target: T1, Toll-like receptor 9 (Homo sapiens) (UniProt Q9NR96); assay: Induction of TLR9-mediated immune stimulation in human PBMC assessed as IL6 production at 2 ug/ml after 24 hrs by luminex multiplex assay (RVb = 0.01 ng/ml)
T1 sequence (whole entry): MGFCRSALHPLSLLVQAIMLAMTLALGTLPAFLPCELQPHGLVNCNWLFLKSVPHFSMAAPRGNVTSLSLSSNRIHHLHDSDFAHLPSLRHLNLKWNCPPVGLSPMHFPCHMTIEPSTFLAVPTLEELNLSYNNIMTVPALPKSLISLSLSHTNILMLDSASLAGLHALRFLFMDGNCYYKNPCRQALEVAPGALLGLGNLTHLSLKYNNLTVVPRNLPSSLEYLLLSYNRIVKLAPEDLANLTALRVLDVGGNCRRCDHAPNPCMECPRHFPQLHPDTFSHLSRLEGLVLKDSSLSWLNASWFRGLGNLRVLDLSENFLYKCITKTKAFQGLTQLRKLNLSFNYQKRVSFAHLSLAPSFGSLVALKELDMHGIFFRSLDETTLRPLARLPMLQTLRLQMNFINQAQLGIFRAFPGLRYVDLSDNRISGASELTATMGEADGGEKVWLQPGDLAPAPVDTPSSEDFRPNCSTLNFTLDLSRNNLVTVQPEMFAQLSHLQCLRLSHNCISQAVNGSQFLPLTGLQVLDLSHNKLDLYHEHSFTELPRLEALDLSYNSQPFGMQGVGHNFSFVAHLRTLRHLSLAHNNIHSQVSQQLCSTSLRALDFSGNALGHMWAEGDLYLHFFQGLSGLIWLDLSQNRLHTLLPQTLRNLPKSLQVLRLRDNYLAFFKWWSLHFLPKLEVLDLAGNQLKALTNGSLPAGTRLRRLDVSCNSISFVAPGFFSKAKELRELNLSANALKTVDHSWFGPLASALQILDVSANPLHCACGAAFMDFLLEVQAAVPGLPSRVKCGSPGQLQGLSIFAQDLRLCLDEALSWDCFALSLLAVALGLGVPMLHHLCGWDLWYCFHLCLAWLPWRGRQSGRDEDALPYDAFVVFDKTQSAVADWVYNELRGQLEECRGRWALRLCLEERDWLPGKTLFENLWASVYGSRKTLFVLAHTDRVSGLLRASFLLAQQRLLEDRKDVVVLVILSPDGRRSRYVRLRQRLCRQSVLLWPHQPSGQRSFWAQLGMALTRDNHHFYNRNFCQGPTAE

[2] = target: T1, Toll-like receptor 9 (Homo sapiens); assay: Induction of TLR9-mediated immune stimulation in human PBMC assessed as IL2R production at 10 ug/ml after 24 hrs by luminex multiplex assay (RVb = 0.02 +/- 0.01 ng/ml)
[3] = target: T1, Toll-like receptor 9 (Homo sapiens); assay: Induction of TLR9-mediated immune stimulation in human PBMC assessed as IL2R production at 2 ug/ml after 24 hrs by luminex multiplex assay (RVb = 0.02 +/- 0.01 ng/ml)
[4] = target: T1, Toll-like receptor 9 (Homo sapiens); assay: Induction of TLR9-mediated immune stimulation in human PBMC assessed as IL1Ralpha production at 2 ug/ml after 24 hrs by luminex multiplex assay (RVb = 0.12 +/- 0.03 ng/ml)
[5] = target: T1, Toll-like receptor 9 (Homo sapiens); assay: Induction of TLR9-mediated human B cell proliferation assessed as [3H]thymidine uptake after 56 hrs by scintillation counting
Procedure, shortened: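 B cells were purified from human PBMCs (healthy volunteers), about 1 × 10⁵ cells, and stimulated with various agonist concentrations for 56 h. Cells were then pulsed with 0.75 μCi [³H]-thymidine and harvested 16 h later. Incorporation was counted by scintillation and reported as cpm.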

[6] = target: T1, Toll-like receptor 9 (Homo sapiens); assay: Induction of TLR9-mediated immune stimulation in human PBMC assessed as IP10 production at 10 ug/ml after 24 hrs by luminex multiplex assay (RVb = 0.00 ng/ml)
[7] = target: T1, Toll-like receptor 9 (Homo sapiens); assay: Induction of TLR9-mediated immune stimulation in human PBMC assessed as IL12 production at 2 ug/ml after 24 hrs by luminex multiplex assay (RVb = 0.00 ng/ml)
[8] = target: T1, Toll-like receptor 9 (Homo sapiens); assay: Induction of TLR9-mediated immune stimulation in human PBMC assessed as MIP1alpha production at 2 ug/ml after 24 hrs by luminex multiplex assay (RVb = 0.01 ng/ml)
[9] = target: T1, Toll-like receptor 9 (Homo sapiens); assay: Induction of TLR9-mediated immune stimulation in human PBMC assessed as RANTES production at 10 ug/ml after 24 hrs by luminex multiplex assay (RVb = 0.05 +/- 0.04 ng/ml)
[10] = target: T1, Toll-like receptor 9 (Homo sapiens); assay: Induction of TLR9-mediated immune stimulation in human PBMC assessed as IL12 production at 10 ug/ml after 24 hrs by luminex multiplex assay (RVb = 0.00 ng/ml)
[11] = target: T1, Toll-like receptor 9 (Homo sapiens); assay: Induction of TLR9-mediated immune stimulation in human PBMC assessed as RANTES production at 2 ug/ml after 24 hrs by luminex multiplex assay (RVb = 0.05 +/- 0.04 ng/ml)
Mus musculus = assay: Immunostimulatory activity in C57BL/6 mouse assessed as increase in serum IL12 level at 1 mg/kg, sc after 2 hrs by ELISA; assay type: functional, organism-based; design: dose 1 mg/kg
Procedure, shortened: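 Female C57BL/6 mice (n=3) received a single subcutaneous agonist dose of 1 mg/kg. Blood was taken by retro-orbital bleeding 2 h later, and serum IL-12 was measured by sandwich ELISA. Values are the mean of three mice ± SD.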

Activity [1]: 0.16 ng/mL
Activity [2]: 0.21 ng/mL
Activity [3]: 0.11 ng/mL
Activity [4]: 10.7 ng/mL
Activity [5]: Dose-dependent effect
Activity [6]: 0.04 ng/mL
Activity [7]: 0.12 ng/mL
Activity [8]: 0.05 ng/mL
Activity [9]: 1.32 ng/mL
Activity [10]: 0.19 ng/mL
Activity [11]: 1.57 ng/mL
Structure (SMILES): Cc1cn([C@H]2C[C@H](OCCOCCOCCOCCOCCOCCOP(=O)(S)O[C@H]3C[C@H](n4cc(C)c(=O)[nH]c4=O)O[C@@H]3COP(=O)(S)O[C@H]3[C@@H](O)[C@H](n4ccc(N)nc4=O)O[C@@H]3COP(=O)(S)O[C@H]3C[C@H](n4cc(C)c(=O)[nH]c4=O)O[C@@H]3COP(=O)(S)O[C@H]3C[C@H](n4cc(C)c(=O)[nH]c4=O)O[C@@H]3COP(=O)(S)O[C@H]3C[C@H](n4ccc5c(=O)[nH]c(N)nc54)O[C@@H]3COP(=O)(S)O[C@H]3[C@@H](O)[C@H](n4ccc(N)nc4=O)O[C@@H]3COP(=O)(S)O[C@H]3C[C@H](n4cc(C)c(=O)[nH]c4=O)O[C@@H]3COP(=O)(S)O[C@H]3[C@@H](O)[C@H](n4cnc5c(=O)[nH]c(N)nc54)O[C@@H]3COP(=O)(S)O[C@H]3C[C@H](n4cc(C)c(=O)[nH]c4=O)O[C@@H]3COP(=O)(S)O[C@H]3[C@@H](O)[C@H](n4ccc(N)nc4=O)O[C@@H]3COP(=O)(S)O[C@H]3C[C@H](n4cc(C)c(=O)[nH]c4=O)O[C@@H]3CO)[C@@H](COP(=O)(S)O[C@H]3[C@@H](O)[C@H](n4ccc(N)nc4=O)O[C@@H]3COP(=O)(S)O[C@H]3C[C@H](n4cc(C)c(=O)[nH]c4=O)O[C@@H]3COP(=O)(S)O[C@H]3C[C@H](n4cc(C)c(=O)[nH]c4=O)O[C@@H]3COP(=O)(S)O[C@H]3C[C@H](n4ccc5c(=O)[nH]c(N)nc54)O[C@@H]3COP(=O)(S)O[C@H]3[C@@H](O)[C@H](n4ccc(N)nc4=O)O[C@@H]3COP(=O)(S)O[C@H]3C[C@H](n4cc(C)c(=O)[nH]c4=O)O[C@@H]3COP(=O)(S)O[C@H]3[C@@H](O)[C@H](n4cnc5c(=O)[nH]c(N)nc54)O[C@@H]3COP(=O)(S)O[C@H]3C[C@H](n4cc(C)c(=O)[nH]c4=O)O[C@@H]3COP(=O)(S)O[C@H]3[C@@H](O)[C@H](n4ccc(N)nc4=O)O[C@@H]3COP(=O)(S)O[C@H]3C[C@H](n4cc(C)c(=O)[nH]c4=O)O[C@@H]3CO)O2)c(=O)[nH]c1=O (some centres not stated)
Activity (Mus musculus): inactive
